# Source: BindingDB's records for doi:10.1021/jm0300835 (Duke University, 2003)
# Tests used:
# [1] = molecular target: T1, M-phase inducer phosphatase 2 (Homo sapiens, UniProt P30305); assay: Inhibitory concentration of compound against Cdc25B phosphatase was determined using CDK2-p-TpY/Cyclin A as a substrate
# T1 sequence (P30305 whole entry): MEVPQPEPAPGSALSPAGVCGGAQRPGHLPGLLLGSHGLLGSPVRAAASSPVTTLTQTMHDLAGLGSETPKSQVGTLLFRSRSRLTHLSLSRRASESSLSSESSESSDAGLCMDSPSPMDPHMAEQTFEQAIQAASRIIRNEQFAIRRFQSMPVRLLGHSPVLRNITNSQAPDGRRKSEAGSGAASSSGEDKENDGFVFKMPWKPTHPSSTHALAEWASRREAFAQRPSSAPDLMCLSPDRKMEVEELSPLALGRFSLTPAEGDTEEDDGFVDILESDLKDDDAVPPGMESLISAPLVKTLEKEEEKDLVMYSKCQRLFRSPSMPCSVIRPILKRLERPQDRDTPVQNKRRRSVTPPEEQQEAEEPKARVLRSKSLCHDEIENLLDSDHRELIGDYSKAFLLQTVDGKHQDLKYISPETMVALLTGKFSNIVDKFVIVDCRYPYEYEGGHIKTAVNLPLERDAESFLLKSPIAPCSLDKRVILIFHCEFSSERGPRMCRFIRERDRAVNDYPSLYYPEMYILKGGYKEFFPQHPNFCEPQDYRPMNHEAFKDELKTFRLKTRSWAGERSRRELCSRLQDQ
# Outline: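 Cdc25B IC50 with Cdk2-pTpY/CycA protein substrate at 300 nM; eight inhibitor concentrations; time-dependent assays; 1 mg/mL BSA carrier added only after TCA quench, not during reaction.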
# [2] = molecular target: T1, M-phase inducer phosphatase 2; assay: Inhibitory concentration of compound against mutant WT of Cdc25B phosphatase was determined
# Outline: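 Cdc25B catalytic domain constructs (wild-type, site-directed point mutants, truncated); activity with 3-O-methylfluorescein phosphate at 50 μM (~5 × Km), product read at 477 nm by UV-vis under initial velocity (2–5% turnover); eight inhibitor concentrations, IC50 fitted; values are mean of two determinations.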
# [3] = molecular target: T1, M-phase inducer phosphatase 2; assay: Eight point inhibitory concentration against Cell division cycle 25B was determined
# Outline: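 Cdc25B activity read by UV-vis at 477 nm as product formed from 3-O-methylfluorescein phosphate (mFP) at 50 μM (~5 × Km), time-dependent, initial-velocity conditions (2–5% turnover); eight inhibitor concentrations, IC50 fitted to eq 1. Each reaction compared with a simultaneous no-inhibitor control; selected compounds run in duplicate.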
# [4] = molecular target: T1, M-phase inducer phosphatase 2; assay: Inhibitory concentration of compound against mutant E478Q of Cell division cycle 25B was determined
# Outline: (§1)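 Cdc25B catalytic-domain point mutants, a truncated form and wild type were assayed with 3-O-methylfluorescein phosphate as substrate, monitored at 477 nm under initial velocity conditions. Values are the mean of two separate determinations.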
# [5] = molecular target: T1, M-phase inducer phosphatase 2; assay: Inhibitory concentration of compound against mutant F475A of Cell division cycle 25B was determined; outline: as §1
# [6] = molecular target: T2, M-phase inducer phosphatase 3 (Homo sapiens, UniProt P30307); assay: Eight point inhibitory concentration against […] was determined
# T2 sequence (P30307 whole entry): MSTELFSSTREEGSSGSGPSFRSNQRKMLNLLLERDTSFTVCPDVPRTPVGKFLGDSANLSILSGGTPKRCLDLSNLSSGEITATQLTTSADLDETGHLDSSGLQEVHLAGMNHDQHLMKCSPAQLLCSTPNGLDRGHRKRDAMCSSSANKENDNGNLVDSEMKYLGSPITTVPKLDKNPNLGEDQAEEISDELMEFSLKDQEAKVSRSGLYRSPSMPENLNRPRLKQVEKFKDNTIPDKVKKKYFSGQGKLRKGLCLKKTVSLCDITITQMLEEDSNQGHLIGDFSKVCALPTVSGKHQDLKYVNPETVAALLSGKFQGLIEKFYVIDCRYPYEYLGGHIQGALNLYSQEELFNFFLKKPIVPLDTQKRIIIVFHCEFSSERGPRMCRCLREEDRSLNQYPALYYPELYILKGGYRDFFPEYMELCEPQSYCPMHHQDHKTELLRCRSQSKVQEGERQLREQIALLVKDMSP
# Outline: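 Phosphatase activity measured with 3-O-methylfluorescein phosphate at 50 μM (~5 × Km), product formation followed at 477 nm by UV-vis under initial velocity conditions (2–5% turnover) in time-dependent assays. Eight inhibitor concentrations were used, and IC50 was obtained by fitting to a dose–response equation.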
# [7] = molecular target: T1, M-phase inducer phosphatase 2; assay: Inhibitory concentration of compound against mutant E474Q of Cell division cycle 25B was determined; outline: as §1
# [8] = molecular target: T1, M-phase inducer phosphatase 2; assay: Inhibitory concentration of compound against mutant M531A of Cell division cycle 25B was determined; outline: as §1
IC50 [1],IC50 [2],IC50 [3],IC50 [4],IC50 [5],IC50 [6],IC50 [7],IC50 [8],Compound
> 50 µM,18 µM,18 µM,–,–,–,–,–,"O=C1CC(=O)C(=O)C(c2c[nH]c3ccccc23)C1=O [2,5-Dihydroxy-3-(1H-indol-3-yl)-[1,4]benzoquinone]"
–,–,–,6.5 µM,> 50 µM,15 µM,> 50 µM,6.5 µM,"CC(C)=CCc1cccc2c(C3C(=O)C(=O)CC(=O)C3=O)c[nH]c12 [2,5-Dihydroxy-3-[7-(3-methyl-but-2-enyl)-1H-indol-3-yl]-[1,4]benzoquinone]"
